Experimental data taken from ChEMBL document CHEMBL4689842, “EUbOPEN Chemogenomics Library wave 1” (2021).

System: Fibroblast
Test: Multiplex assay against human fibroblast
Type: toxicity, cell-based
How it was run: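 Four dyes were applied at seeding to live cells: Hoechst33342, BioTracker Green Microtubule Cytoskeleton Dye, MitoTracker Red and Annexin V Alexa Fluor 680. Imaging after compound addition used a CQ1 microscope at 37°C and 5% CO2. CellPathfinder machine-learning gating then sorted cells into Hoechst high-intensity objects or normal cells, normal cells into healthy, pyknosed or fragmented nuclei, and pyknosed cells into mitotic or apoptotic, with tubulin, mitochondrial-mass and membrane-permeability phenotypes given as per cents of healthy-nucleus cells.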

[1] = 12 h, 1 µM, compound concentration 1 uM, replicate 1
[2] = 12 h, 1 µM, compound concentration 1 uM, replicate 2
[3] = 12 h, 10 µM, compound concentration 10 uM, replicate 1
[4] = 12 h, 10 µM, compound concentration 10 uM, replicate 2
[5] = 24 h, 1 µM, compound concentration 1 uM, replicate 1
[6] = 24 h, 1 µM, compound concentration 1 uM, replicate 2
[7] = 24 h, 10 µM, compound concentration 10 uM, replicate 1
[8] = 24 h, 10 µM, compound concentration 10 uM, replicate 2
[9] = 48 h, 1 µM, compound concentration 1 uM, replicate 1
[10] = 48 h, 1 µM, compound concentration 1 uM, replicate 2
[11] = 48 h, 10 µM, compound concentration 10 uM, replicate 1
[12] = 48 h, 10 µM, compound concentration 10 uM, replicate 2

CNC(=O)Nc1ccc(-c2nc(N3CC4CCC(C3)O4)c3cnn(C4CCC5(CC4)OCCO5)c3n2)cc1
Population Apoptotic (%) [1]: 47%
Population Fragmented Nuclei (%) [1]: 38%
Population Healthy Nuclei (%) [1]: 32%
Population Hoechst High Intensity Objects (%) [1]: 14%
Population Membrane Permeable-Phenotype (%) [1]: 29%
Population Mitochondria Different-Phenotype (%) [1]: 4%
Population Mitotic Cells (%) [1]: 52%
Population Normal (%) [1]: 85%
Population Pyknosed Nuclei (%) [1]: 28%
Population Tubulin-Different-Phenotype (%) [1]: 54%
Total Cell Count [1]: 85
Population Apoptotic (%) [2]: 0%
Population Fragmented Nuclei (%) [2]: 28%
Population Healthy Nuclei (%) [2]: 55%
Population Hoechst High Intensity Objects (%) [2]: 10%
Population Membrane Permeable-Phenotype (%) [2]: 5%
Population Mitochondria Different-Phenotype (%) [2]: 13%
Population Mitotic Cells (%) [2]: 100%
Population Normal (%) [2]: 89%
Population Pyknosed Nuclei (%) [2]: 16%
Population Tubulin-Different-Phenotype (%) [2]: 18%
Total Cell Count [2]: 54
Population Apoptotic (%) [3]: 50%
Population Fragmented Nuclei (%) [3]: 28%
Population Healthy Nuclei (%) [3]: 29%
Population Hoechst High Intensity Objects (%) [3]: 16%
Population Membrane Permeable-Phenotype (%) [3]: 30%
Population Mitochondria Different-Phenotype (%) [3]: 15%
Population Mitotic Cells (%) [3]: 50%
Population Normal (%) [3]: 83%
Population Pyknosed Nuclei (%) [3]: 41%
Population Tubulin-Different-Phenotype (%) [3]: 96%
Total Cell Count [3]: 104
Population Apoptotic (%) [4]: 25%
Population Fragmented Nuclei (%) [4]: 13%
Population Healthy Nuclei (%) [4]: 54%
Population Hoechst High Intensity Objects (%) [4]: 6%
Population Membrane Permeable-Phenotype (%) [4]: 36%
Population Mitochondria Different-Phenotype (%) [4]: 75%
Population Mitotic Cells (%) [4]: 75%
Population Normal (%) [4]: 93%
Population Pyknosed Nuclei (%) [4]: 32%
Total Cell Count [4]: 107
Population Apoptotic (%) [5]: 38%
Population Fragmented Nuclei (%) [5]: 30%
Population Healthy Nuclei (%) [5]: 33%
Population Hoechst High Intensity Objects (%) [5]: 20%
Population Membrane Permeable-Phenotype (%) [5]: 25%
Population Mitochondria Different-Phenotype (%) [5]: 10%
Population Mitotic Cells (%) [5]: 61%
Population Normal (%) [5]: 79%
Population Pyknosed Nuclei (%) [5]: 35%
Population Tubulin-Different-Phenotype (%) [5]: 60%
Total Cell Count [5]: 74
Population Apoptotic (%) [6]: 25%
Population Fragmented Nuclei (%) [6]: 19%
Population Healthy Nuclei (%) [6]: 64%
Population Hoechst High Intensity Objects (%) [6]: 18%
Population Membrane Permeable-Phenotype (%) [6]: 8%
Population Mitochondria Different-Phenotype (%) [6]: 6%
Population Mitotic Cells (%) [6]: 75%
Population Normal (%) [6]: 81%
Population Pyknosed Nuclei (%) [6]: 16%
Population Tubulin-Different-Phenotype (%) [6]: 23%
Total Cell Count [6]: 55
Population Apoptotic (%) [7]: 77%
Population Fragmented Nuclei (%) [7]: 28%
Population Healthy Nuclei (%) [7]: 35%
Population Hoechst High Intensity Objects (%) [7]: 18%
Population Membrane Permeable-Phenotype (%) [7]: 25%
Population Mitochondria Different-Phenotype (%) [7]: 37%
Population Mitotic Cells (%) [7]: 22%
Population Normal (%) [7]: 81%
Population Pyknosed Nuclei (%) [7]: 35%
Population Tubulin-Different-Phenotype (%) [7]: 88%
Total Cell Count [7]: 93
Population Apoptotic (%) [8]: 41%
Population Fragmented Nuclei (%) [8]: 8%
Population Healthy Nuclei (%) [8]: 42%
Population Hoechst High Intensity Objects (%) [8]: 6%
Population Membrane Permeable-Phenotype (%) [8]: 44%
Population Mitochondria Different-Phenotype (%) [8]: 84%
Population Mitotic Cells (%) [8]: 58%
Population Normal (%) [8]: 93%
Population Pyknosed Nuclei (%) [8]: 49%
Population Tubulin-Different-Phenotype (%) [8]: 96%
Total Cell Count [8]: 90
Population Apoptotic (%) [9]: 33%
Population Fragmented Nuclei (%) [9]: 42%
Population Healthy Nuclei (%) [9]: 37%
Population Hoechst High Intensity Objects (%) [9]: 19%
Population Membrane Permeable-Phenotype (%) [9]: 13%
Population Mitochondria Different-Phenotype (%) [9]: 8%
Population Mitotic Cells (%) [9]: 66%
Population Normal (%) [9]: 80%
Population Pyknosed Nuclei (%) [9]: 19%
Population Tubulin-Different-Phenotype (%) [9]: 43%
Total Cell Count [9]: 76
Population Apoptotic (%) [10]: 75%
Population Fragmented Nuclei (%) [10]: 33%
Population Healthy Nuclei (%) [10]: 61%
Population Hoechst High Intensity Objects (%) [10]: 12%
Population Membrane Permeable-Phenotype (%) [10]: 10%
Population Mitochondria Different-Phenotype (%) [10]: 2%
Population Mitotic Cells (%) [10]: 25%
Population Normal (%) [10]: 87%
Population Pyknosed Nuclei (%) [10]: 5%
Population Tubulin-Different-Phenotype (%) [10]: 10%
Total Cell Count [10]: 88
Population Apoptotic (%) [11]: 50%
Population Fragmented Nuclei (%) [11]: 42%
Population Healthy Nuclei (%) [11]: 37%
Population Hoechst High Intensity Objects (%) [11]: 19%
Population Membrane Permeable-Phenotype (%) [11]: 19%
Population Mitochondria Different-Phenotype (%) [11]: 61%
Population Mitotic Cells (%) [11]: 50%
Population Normal (%) [11]: 80%
Population Pyknosed Nuclei (%) [11]: 20%
Population Tubulin-Different-Phenotype (%) [11]: 80%
Total Cell Count [11]: 87
Population Apoptotic (%) [12]: 33%
Population Fragmented Nuclei (%) [12]: 48%
Population Healthy Nuclei (%) [12]: 49%
Population Hoechst High Intensity Objects (%) [12]: 9%
Population Membrane Permeable-Phenotype (%) [12]: 18%
Population Mitochondria Different-Phenotype (%) [12]: 12%
Population Mitotic Cells (%) [12]: 66%
Population Normal (%) [12]: 90%
Population Pyknosed Nuclei (%) [12]: 2%
Population Tubulin-Different-Phenotype (%) [12]: 92%
Total Cell Count [12]: 122

CC(C)c1noc(N2CCC(COc3ccc(-c4ccc(S(C)(=O)=O)cc4)nc3)CC2)n1 [GSK-1292263]
Population Apoptotic (%) [1]: 65%
Population Fragmented Nuclei (%) [1]: 28%
Population Healthy Nuclei (%) [1]: 45%
Population Hoechst High Intensity Objects (%) [1]: 12%
Population Membrane Permeable-Phenotype (%) [1]: 21%
Population Mitochondria Different-Phenotype (%) [1]: 15%
Population Mitotic Cells (%) [1]: 34%
Population Normal (%) [1]: 87%
Population Pyknosed Nuclei (%) [1]: 25%
Population Tubulin-Different-Phenotype (%) [1]: 49%
Total Cell Count [1]: 128
Population Apoptotic (%) [2]: 50%
Population Fragmented Nuclei (%) [2]: 12%
Population Healthy Nuclei (%) [2]: 85%
Population Hoechst High Intensity Objects (%) [2]: 2%
Population Membrane Permeable-Phenotype (%) [2]: 3%
Population Mitochondria Different-Phenotype (%) [2]: 4%
Population Mitotic Cells (%) [2]: 50%
Population Normal (%) [2]: 97%
Population Pyknosed Nuclei (%) [2]: 2%
Population Tubulin-Different-Phenotype (%) [2]: 9%
Total Cell Count [2]: 89
Population Apoptotic (%) [3]: 52%
Population Fragmented Nuclei (%) [3]: 21%
Population Healthy Nuclei (%) [3]: 45%
Population Hoechst High Intensity Objects (%) [3]: 5%
Population Membrane Permeable-Phenotype (%) [3]: 24%
Population Mitochondria Different-Phenotype (%) [3]: 5%
Population Mitotic Cells (%) [3]: 48%
Population Normal (%) [3]: 94%
Population Pyknosed Nuclei (%) [3]: 33%
Population Tubulin-Different-Phenotype (%) [3]: 49%
Total Cell Count [3]: 160
Population Apoptotic (%) [4]: 42%
Population Fragmented Nuclei (%) [4]: 5%
Population Healthy Nuclei (%) [4]: 83%
Population Membrane Permeable-Phenotype (%) [4]: 3%
Population Mitochondria Different-Phenotype (%) [4]: 10%
Population Mitotic Cells (%) [4]: 57%
Population Pyknosed Nuclei (%) [4]: 10%
Population Tubulin-Different-Phenotype (%) [4]: 15%
Total Cell Count [4]: 76
Population Apoptotic (%) [5]: 38%
Population Fragmented Nuclei (%) [5]: 27%
Population Healthy Nuclei (%) [5]: 39%
Population Hoechst High Intensity Objects (%) [5]: 8%
Population Membrane Permeable-Phenotype (%) [5]: 39%
Population Mitochondria Different-Phenotype (%) [5]: 12%
Population Mitotic Cells (%) [5]: 61%
Population Normal (%) [5]: 91%
Population Pyknosed Nuclei (%) [5]: 33%
Population Tubulin-Different-Phenotype (%) [5]: 75%
Total Cell Count [5]: 112
Population Apoptotic (%) [6]: 0%
Population Fragmented Nuclei (%) [6]: 14%
Population Healthy Nuclei (%) [6]: 83%
Population Hoechst High Intensity Objects (%) [6]: 2%
Population Membrane Permeable-Phenotype (%) [6]: 2%
Population Mitochondria Different-Phenotype (%) [6]: 10%
Population Mitotic Cells (%) [6]: 100%
Population Normal (%) [6]: 97%
Population Pyknosed Nuclei (%) [6]: 2%
Population Tubulin-Different-Phenotype (%) [6]: 13%
Total Cell Count [6]: 103
Population Apoptotic (%) [7]: 52%
Population Fragmented Nuclei (%) [7]: 20%
Population Healthy Nuclei (%) [7]: 45%
Population Hoechst High Intensity Objects (%) [7]: 10%
Population Membrane Permeable-Phenotype (%) [7]: 23%
Population Mitochondria Different-Phenotype (%) [7]: 4%
Population Mitotic Cells (%) [7]: 47%
Population Normal (%) [7]: 89%
Population Pyknosed Nuclei (%) [7]: 34%
Population Tubulin-Different-Phenotype (%) [7]: 70%
Total Cell Count [7]: 178
Population Apoptotic (%) [8]: 36%
Population Fragmented Nuclei (%) [8]: 7%
Population Healthy Nuclei (%) [8]: 79%
Population Hoechst High Intensity Objects (%) [8]: 4%
Population Membrane Permeable-Phenotype (%) [8]: 7%
Population Mitochondria Different-Phenotype (%) [8]: 12%
Population Mitotic Cells (%) [8]: 63%
Population Normal (%) [8]: 95%
Population Pyknosed Nuclei (%) [8]: 13%
Population Tubulin-Different-Phenotype (%) [8]: 7%
Total Cell Count [8]: 91
Population Apoptotic (%) [9]: 35%
Population Fragmented Nuclei (%) [9]: 29%
Population Healthy Nuclei (%) [9]: 54%
Population Hoechst High Intensity Objects (%) [9]: 12%
Population Membrane Permeable-Phenotype (%) [9]: 33%
Population Mitochondria Different-Phenotype (%) [9]: 8%
Population Mitotic Cells (%) [9]: 64%
Population Normal (%) [9]: 88%
Population Pyknosed Nuclei (%) [9]: 15%
Population Tubulin-Different-Phenotype (%) [9]: 50%
Total Cell Count [9]: 100
Population Apoptotic (%) [10]: 0%
Population Fragmented Nuclei (%) [10]: 26%
Population Healthy Nuclei (%) [10]: 73%
Population Hoechst High Intensity Objects (%) [10]: 8%
Population Membrane Permeable-Phenotype (%) [10]: 21%
Population Mitochondria Different-Phenotype (%) [10]: 2%
Population Mitotic Cells (%) [10]: 0%
Population Normal (%) [10]: 91%
Population Pyknosed Nuclei (%) [10]: 0%
Population Tubulin-Different-Phenotype (%) [10]: 48%
Total Cell Count [10]: 70
Population Apoptotic (%) [11]: 44%
Population Fragmented Nuclei (%) [11]: 27%
Population Healthy Nuclei (%) [11]: 54%
Population Hoechst High Intensity Objects (%) [11]: 14%
Population Membrane Permeable-Phenotype (%) [11]: 29%
Population Mitochondria Different-Phenotype (%) [11]: 4%
Population Mitotic Cells (%) [11]: 55%
Population Normal (%) [11]: 85%
Population Pyknosed Nuclei (%) [11]: 18%
Population Tubulin-Different-Phenotype (%) [11]: 69%
Total Cell Count [11]: 184
Population Apoptotic (%) [12]: 66%
Population Fragmented Nuclei (%) [12]: 21%
Population Healthy Nuclei (%) [12]: 74%
Population Hoechst High Intensity Objects (%) [12]: 9%
Population Membrane Permeable-Phenotype (%) [12]: 28%
Population Mitochondria Different-Phenotype (%) [12]: 0%
Population Mitotic Cells (%) [12]: 33%
Population Normal (%) [12]: 90%
Population Pyknosed Nuclei (%) [12]: 4%
Population Tubulin-Different-Phenotype (%) [12]: 59%
Total Cell Count [12]: 77
